Measurements as given in the EternaBench riboswitch data.

System: MS2 coat protein
Experiment: apparent Kd, MS2 coat protein; higher = weaker binding; RNA-MaP array; tryptophan 2.4 mM where present
How it was run: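 The apparent Kd is the median of filtered binding-curve fits, one per cluster, to green signal normalised to red-channel RNA signal and control-cluster median Fmax. The clusters were on Illumina sequencing chips, and stalled E. coli RNA polymerase had transcribed the designs on them. Titration used SNAP-549-labelled MS2 coat protein from 0.7 or 1.5 nM, doubling to 3 µM, without and then with constant ligand, in 100 mM Tris-HCl pH 7.5, 80 mM KCl, 4 mM MgCl2, BSA, DTT, yeast tRNA and Tween-20.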

[1] = designed as: OFF switch for tryptophan, no ligand
[2] = ligand present: tryptophan, designed as: OFF switch for tryptophan
[3] = designed as: ON switch for tryptophan, no ligand
[4] = ligand present: tryptophan, designed as: ON switch for tryptophan

Sequence | apparent Kd [1] [nM] | apparent Kd [2] [nM] | apparent Kd [3] [nM] | apparent Kd [4] [nM]
GCUGGACUUUCGGCCGCCACUGAGAGAGUCGUGUGAACAUGAGGAUCACCCAUGUAAUAUAUAUACAGGACCGGGAGGGUUGUGC | 11.8 | 11.9 |  | 
AGACUUCGCAUAGGAAAACUAUGUGAAGUCCGAGGACCGGUACGGCCGCCACUCGUCCUCACAUGAGGAUCACCCAUGUAAAUAA | 22.2 | 29.1 |  | 
AGAUUCGACACGGCCGCCACUCGUGACGGAUUUCCGAGUGUCGAACAUGAGGAUCACCCAUGUACGAGGACCGGGUGUUGAGUCU | 74.7 | 499 |  | 
CGAGUAAGAACAAUCGAAUAACGGUUUUCGCGAGGACCGGUACGGCCGCCACUCGUGUGAUAUCACACAUGAGGAUCACCCAUGU |  |  | 80.2 | 41.2
CCUAUGCAGUCGGCCGCCACUGAUAACGUUAUCGUUACCUCAGAAACAUGAGGAUCACCCAUGUACAGGACCGGGACUGUAUAGG | 12.8 | 15.3 |  | 
AACAUGAGGAUCACCCAUGUACAUUUCGAUCGAGGACCGGUACGGCCGCCACUCGAAAACAUGAGGAUCACCCAUGUUCAACAGG |  |  | 296 | 184
AAUAAUAUCCUCAUGUGAGUCGUACCGUAACGAGGACCGGUACGGCCGCCACUCGAACAUGAGGAUCACCCAUGUAGGUACGACA |  |  | 207 | 99.7
AAUAUAAUAGACUCGUUUUAGUAUUUGGAACGAGGACCGGUACGGCCGCCACUCGUGAUUUACAUGAGGAUCACCCAUGUUAGCA |  |  | 14.7 | 13.1
GGUUACUCUACGGCCGCCACUGAACAUGAGGAUCACCCAUGUAAUGUUCAGUAGUCUUUAGACAACAGGACCGGGUAGUGUAACC |  |  | 228 | 215
UGUCAGCGAAAGUUGACAUGUCUUGCUGGUCGAGGACCGGUACGGCCGCCACUCGAUCUCUCGCACAUGAGGAUCACCCAUGUUG |  |  | 12.6 | 13.4
GCAUCCUAGUCGGCCGCCACUGCAUCACCAGUGGCAGGUGAUCAACAUGAGGAUCACCCAUGUAGCAGGACCGGGACUAGGAUGC |  |  | 135 | 43.7
GGGAGGUAGGCGGCCGCCACUGAUUUUCAUAUAUAUAUAACAUGAGGAUCACCCAUGUAGAUAUGCAGGACCGGGCCUGUUUUUU |  |  | 23.9 | 19.3
GAGUCCGCGGCGGCCGCCACUCGCGAUAUAACAUGAUAUCAGGACAUGAGGAUCACCCAUGUCACGAGGACCGGGCCGAUCCUCA |  |  | 28 | 17.6
AACAUGAGGAUCACCCAUGUGUCCUCGAAACGAGGACCGGUACGGCCGCCACUCGAAUAAGGUGUUGACGAAAAGUCAGCACCAA | 274 | 501 |  | 
AUAAAUAAUAAAUAAAAUAAAAUGGGUGAACGAGGACCGGUACGGCCGCCACUCGGACAUGAGGAUCACCCAUGUCCAUGUGAAA | 19.5 | 46.1 |  | 
GCUACAUGAGGAUCACCCAUGUAUGCGAGCCGAGGACCGGUACGGCCGCCACUCGCUUAACAUGAGGAUCACCCAUGUUUCUCGG |  |  | 169 | 125
UUAGUAACGACGGCCGCCACUGAAUUUGAACAUGAGGAUCACCCAUGUAGAGAUCCUAGAAUAAACAGGACCGGGUCUGAUAAUG | 95.7 | 118 |  | 
AACAUGAGGAUCACCCAUGUGUCCUCGAAACGAGGACCGGUACGGCCGCCACUCGACGUAUGUUGACGAAAAGUCAGCAUACGAA | 281 | 885 |  | 
UCGGAUGCGGCGGCCGCCACUCGCGGAUAACGAUAGCUUAACAUGAGGAUCACCCAUGUGUCAUGGAGGACCGGGCCCAUACCGU |  |  | 23.4 | 20.7

Sequence | apparent Kd [1] [nM] | apparent Kd [2] [nM] | apparent Kd [3] [nM] | apparent Kd [4] [nM]
AACUUCGCAUAGGAAAACUAUGUGAAGAAUCGAGGACCGGUACGGCCGCCACUCGUCCUCAACAUGAGGAUCACCCAUGUAAUAA | 18.9 | 34.8 |  | 
UGUCAUGGAAACAUGACAGGUCUUACCGGUCGAGGACCGGUACGGCCGCCACUCGAUUGGUGGCACAUGAGGAUCACCCAUGUUA |  |  | 29 | 26.7
CGCCACUCGAGUGAUCCUCACGAGUGGCUACGAGGACCGGUACGGCCGCCACUCGAAUUAACAUGAGGAUCACCCAUGUAAUCUA |  |  | 56.7 | 27.7
AGCCACUCGAGUGAUCCUCACGAGUGGCUACGAGGACCGGUACGGCCGCCACUCGAAUUAACAUGAGGAUCACCCAUGUAAUCAU |  |  | 31.5 | 111
AUAUAUACAUGAGGAUCACCCAUGUUAUUUCGAGGACCGGUACGGCCGCCACUCGAUAGAGUGGAAGUAACAUUUGUUAGAUGAU |  |  | 15.7 | 15.4
AUACAUGAGGAUCACCCAUGUGAUGGCCGGCGAGGACCGGUACGGCCGCCACUCGUGAUCCGUCCUGAAAGCAAAGCUCUCAACA |  |  | 47.2 | 91.2
UGUCAGCGAAAGUUGACAUGUCUUACCGGUCGAGGACCGGUACGGCCGCCACUCGAUCACUCGCACAUGAGGAUCACCCAUGUCG |  |  | 12.4 | 11.7
GGAAACCCGACGGCCGCCACUAACGGUCUCAAAAGAGGUUGAACACAUGAGGAUCACCCAUGUAAUAGGACCGGGUCGUGUGAAA |  |  | 20.3 | 18.5
CUACAUUUGUAGAAACCGGUCAACAAUAAUCGAGGACCGGUACGGCCGCCACUCGAUGUGUUAUACACAUGAGGAUCACCCAUGU |  |  | 21.1 | 17.4
AUUAAUAAUAUGUAGACGGCGGAGACGAGACGAGGACCGGUACGGCCGCCACUCGUGUUAGUUAACAUGAGGAUCACCCAUGUUA |  |  | 12.5 | 12.8
AGAUUCGACACGGCCGCCACUUUCAGUGGCUGGUCACAUGGUGCACAUGAGGAUCACCCAUGUGGAAGGACCGGGUGUUGAGUCU | 28 | 91.9 |  | 
UGCAUUAUACAUGGAUCACCCAUGUAGACACGAGGACCGGUACGGCCGCCACUCGGAAGAGGGAACAUGAGGAUCACCCAUGUGA |  |  | 52.5 | 51.5
UUCGUAUUGUCGGCCGCCACUGCAACAUGAGGAUCACCCAUGUAAAUUUGGGAGUAGUUAUAUUACAGGACCGGGACAAUAGUAA | 102 | 139 |  | 
UAUUAUCAGUCGGCCGCCACUGUCACAUGAGGAUCACCCAUGUAACUUGGGUUAUAUUUAAUAUACAGGACCGGGACAAAGGCUA | 58.6 | 115 |  | 
ACCUGCGUUUGAUUCUAUCAGACGCAGGUUCGAGGACCGGUACGGCCGCCACUCGGACAUGAGGAUCACCCAUGUUUGACAUGGG | 64.5 | 211 |  | 
UGUCAGCGAAAGUUGACAUGUCUUACCGGUCGAGGACCGGUACGGCCGCCACUCGAUCACUCGCACAUGAGGAUCACCCAUGUUG |  |  | 18.9 | 14.3
GAGGAAACUCACAUGAGGAUCACCCAUGUACGAGGACCGGUACGGCCGCCACUCGAAACCAUGGGCGGUAGUACAUGGAAACAUG | 72.3 | 263 |  | 
CUCAUCCACGCGGCCGCCACUAUAUUGUGGUGUGAGUGUGACGUAUUACAUGAGGAUCACCCAUGUAGGACCGGGCGUGGAUGAG | 34.6 | 308 |  | 
AAACAUGAGGCGGCCGCCACUGUAUGAACAUGAGGAUCACCCAUGUAUGUACCCAUGUGUGUACACAGGACCGGGCCAUGUGGAU | 28.1 | 19.9 |  | 
